Measured values reported in ChEMBL document CHEMBL1125291, “New 8-(trifluoromethyl)-substituted quinolones. The benefits of the 8-fluoro group with reduced phototoxic risk” (1992).
≈ marks a conversion by molar mass, not a printed value. Where “and” joins values, the source holds several entries; their conditions need not be identical. Equal values may be shown once.

What was measured:
Escherichia coli [1] = assay: In vivo efficacy in mouse protection test in Escherichia coli Vogel administered by subcutaneous injection.; type: functional; conditions: Escherichia coli, sc; read-out: PD50
Summary of the method: (§1)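 Acute lethal systemic infections in female Charles River CD-1 mice. A single dose was given at challenge, orally by gavage or by subcutaneous injection. PD50 (median protective dose, mg/kg) was determined.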

Staphylococcus aureus [2] = assay: Minimum inhibitory concentration (MIC) against gram positive bacteria Staphylococcus aureus H-228.; type: functional; conditions: Staphylococcus aureus; read-out: MIC
Summary of the method: (§2)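 MICs were determined by standard broth microtitration against 11 Gram-positive and Gram-negative organisms, in µg/mL. Values come from duplicate or triplicate experiments and are accurate to ±50%.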

Pseudomonas aeruginosa [3] = assay: Minimum inhibitory concentration (MIC) against gram negative bacteria Pseudomonas aeruginosa UI-18.; type: functional; conditions: Pseudomonas aeruginosa; read-out: MIC; summary of the method: as §2
Staphylococcus aureus [4] = assay: Minimum inhibitory concentration (MIC) against gram positive bacteria Staphylococcus aureus UC-76.; type: functional; conditions: Staphylococcus aureus; read-out: MIC; summary of the method: as §2
Streptococcus pyogenes [5] = assay: In vivo efficacy (s.c.) against Streptococcus pyogenes C-203 in mouse protection test; type: functional; conditions: Streptococcus pyogenes, sc; read-out: PD50; summary of the method: as §1
Enterococcus faecalis = assay: Minimum inhibitory concentration (MIC) against gram positive bacteria Streptococcus faecalis MGH-2.; type: functional; conditions: Enterococcus faecalis; read-out: MIC; summary of the method: as §2
Pseudomonas aeruginosa [6] = assay: In vivo efficacy (s.c.) against Pseudomonas aeruginosa in mouse protection test; type: functional; conditions: Pseudomonas aeruginosa, sc; read-out: PD50; summary of the method: as §1
Klebsiella pneumoniae = assay: Minimum inhibitory concentration (MIC) against gram negative bacteria Klebsiella pneumoniae MGH-2.; type: functional; conditions: Klebsiella pneumoniae; read-out: MIC; summary of the method: as §2
Pseudomonas aeruginosa [7] = assay: In vivo efficacy (orally) against Pseudomonas aeruginosa in mouse protection test; type: functional; conditions: Pseudomonas aeruginosa, po; read-out: PD50; summary of the method: as §1
Enterobacter cloacae = assay: Minimum inhibitory concentration (MIC) against gram negative bacteria Enterobacter cloacae MA-2646.; type: functional
[8] = Number of mice which show positive phototoxic reaction in 5 mice at peroral dose; type: functional, Mus musculus
Summary of the method: (§3)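 Depilated female CD-1 mice got a single oral (gavage) or subcutaneous dose, then UVA (320–400 nm) exposure for 3 h starting 1 h post-dose. This was repeated for up to 4 consecutive days. Initial doses were 30, 100 and 300 mg/kg. PTD50 was derived by probit. First day of positive reaction and no-effect dose were taken from the raw data.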

Mus musculus [9] = organism: Mus musculus; assay: Dose required to induce phototoxic reaction in 50% of mice by probit method at different dosage forms.; type: functional
Streptococcus pneumoniae [10] = assay: Minimum inhibitory concentration (MIC) against gram positive bacteria Streptococcus pneumoniae SV-1.; type: functional; conditions: Streptococcus pneumoniae; read-out: MIC; summary of the method: as §2
[11] = Number of mice which show positive phototoxic reaction in 5 mice at subcutaneous dose; type: functional, Mus musculus; summary of the method: as §3
Escherichia coli [12] = assay: Minimum inhibitory concentration (MIC) against gram negative bacteria Escherichia coli H-560.; type: functional; conditions: Escherichia coli; read-out: MIC; summary of the method: as §2
Streptococcus pyogenes [13] = assay: In vivo efficacy (orally) against Streptococcus pyogenes C-203 in mouse protection test; type: functional; conditions: Streptococcus pyogenes, po; read-out: PD50; summary of the method: as §1
Mus musculus [14] = assay: Maximum tolerance dose was measured for phototoxic skin reaction by po administration; type: functional
Streptococcus pneumoniae [15] = assay: In vivo efficacy (orally) against Streptococcus pneumoniae SV-1 in mouse protection test; type: functional; conditions: Streptococcus pneumoniae, po; read-out: PD50; summary of the method: as §1
Mus musculus [16] = organism: Mus musculus; assay: Dose which has no effect to induce phototoxic reaction in 50% of mice by probit method.; type: functional
[17] = Minimum inhibitory concentration (MIC) against gram negative bacteria Prot. rettgeri M-1771.; type: functional, Providencia rettgeri; conditions: Providencia rettgeri; read-out: MIC; summary of the method: as §2
Mus musculus [18] = assay: Maximum tolerance dose was measured for phototoxic skin reaction by sc administration; type: functional; summary of the method: as §3
Escherichia coli [19] = assay: Minimum inhibitory concentration (MIC) against gram negative bacteria Escherichia coli Vogel.; type: functional; conditions: Escherichia coli; read-out: MIC; summary of the method: as §2
Streptococcus pyogenes [20] = assay: Minimum inhibitory concentration (MIC) against gram positive bacteria Streptococcus pyogenes C-203.; type: functional; conditions: Streptococcus pyogenes; read-out: MIC; summary of the method: as §2
Escherichia coli [21] = assay: In vivo efficacy in mouse protection test in Escherichia coli Vogel dose administered orally by gavage.; type: functional; conditions: Escherichia coli, po; read-out: PD50; summary of the method: as §1
Streptococcus pneumoniae [22] = assay: In vivo efficacy (s.c.) against Streptococcus pneumoniae SV-1 in mouse protection test; type: functional; conditions: Streptococcus pneumoniae, sc; read-out: PD50; summary of the method: as §1
Mus musculus [23] = organism: Mus musculus; assay: Days of the first positive reaction in […] mice.; type: functional
Summary of the method: (§4)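 Phototoxic skin reaction test in depilated female CD-1 mice. A single oral dose (gavage) or subcutaneous dose was given, followed 1 h later by 3 h of UVA exposure (320–400 nm). The regimen was repeated for up to 4 consecutive days, with initial doses of 30, 100 and 300 mg/kg. PTD50 was derived by the probit method. The first day of positive reaction and the no-effect dose were taken from the raw data.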

Mus musculus [24] = organism: Mus musculus; assay: Number of mice which show positive phototoxic reaction.; type: functional; summary of the method: as §4
[25] = Number of mice which show positive phototoxic reaction in 15 mice; type: functional, Mus musculus; summary of the method: as §4
Mus musculus [26] = organism: Mus musculus; assay: Number of mice which show positive phototoxic reaction in 5 mice; type: functional
[27] = Days of the first positive reaction in […] mice; type: functional, Mus musculus; summary of the method: as §3
Mus musculus [28] = organism: Mus musculus; assay: Dose required to induce phototoxic reaction in 50% of mice by […] reactions at different dosage forms; type: functional; summary of the method: as §3

| Compound | ED50 (Escherichia coli [1]) | MIC (Staphylococcus aureus [2]) | MIC (Pseudomonas aeruginosa [3]) | MIC (Staphylococcus aureus [4]) | ED50 (Streptococcus pyogenes [5]) | MIC (Enterococcus faecalis) | ED50 (Pseudomonas aeruginosa [6]) | MIC (Klebsiella pneumoniae) | ED50 (Pseudomonas aeruginosa [7]) | MIC (Enterobacter cloacae) | PTD50 (Mus musculus [9]) | MIC (Streptococcus pneumoniae [10]) | MIC (Escherichia coli [12]) | ED50 (Streptococcus pyogenes [13]) | MTD (Mus musculus [14]) | No effect dose (Mus musculus [16]) | MIC [17] | MIC (Escherichia coli [19]) | MIC (Streptococcus pyogenes [20]) | ED50 (Escherichia coli [21]) | further results |
| --- | --- | --- | --- | --- | --- | --- | --- | --- | --- | --- | --- | --- | --- | --- | --- | --- | --- | --- | --- | --- | --- |
| CCn1cc(C(=O)O)c(=O)c2cc(F)c(N3CCNCC3)cc21 [NORFLOXACIN] | 0.6 mg/kg | 0.8 µg/mL (≈ 2.51 µM) | 0.2 µg/mL (≈ 0.626 µM) | 0.05 µg/mL (≈ 0.157 µM) | 45 mg/kg | 1.6 µg/mL (≈ 5.01 µM) | 11 mg/kg | 0.05 µg/mL (≈ 0.157 µM) | 76 mg/kg | 0.1 µg/mL (≈ 0.313 µM) | >300 mg/kg and 172 mg/kg | 1.6 µg/mL (≈ 5.01 µM) | 0.1 µg/mL (≈ 0.313 µM) | > 100 mg/kg | 300 mg/kg | 300 mg/kg and 100 mg/kg | 0.025 µg/mL (≈ 0.0783 µM) | 0.025 µg/mL (≈ 0.0783 µM) | 0.8 µg/mL (≈ 2.51 µM) | 4 mg/kg | No. of pos rxns [8]: 0; No. of pos rxns [11]: 5; ED50 (Streptococcus pneumoniae [15]): > 100 mg/kg; MTD (Mus musculus [18]): 300 mg/kg; ED50 (Streptococcus pneumoniae [22]): 150 mg/kg |
| NC1CCCN(c2c(F)cc3c(=O)c(C(=O)O)cn(C4CC4)c3c2C(F)(F)F)C1 (stereo not drawn) | 3.2 mg/kg | 0.2 µg/mL (≈ 0.484 µM) | 1.6 µg/mL (≈ 3.87 µM) | 0.025 µg/mL (≈ 0.0605 µM) | 12 mg/kg | 0.2 µg/mL (≈ 0.484 µM) |  | 0.2 µg/mL (≈ 0.484 µM) |  | 0.1 µg/mL (≈ 0.242 µM) | >100 mg/kg | 0.2 µg/mL (≈ 0.484 µM) | 0.1 µg/mL (≈ 0.242 µM) | 35 mg/kg | 100 mg/kg | 100 mg/kg | 0.4 µg/mL (≈ 0.968 µM) | 0.1 µg/mL (≈ 0.242 µM) | 0.2 µg/mL (≈ 0.484 µM) | 11.8 mg/kg | Day of first positve reaction (Mus musculus [23]): 0; No. of pos rxns (Mus musculus [24]): 0 |
| NC1CCN(c2c(F)cc3c(=O)c(C(=O)O)cn(C4CC4)c3c2F)C1 (stereo not drawn) | 0.2 mg/kg | 0.05 µg/mL (≈ 0.143 µM) | 0.1 µg/mL (≈ 0.286 µM) | 0.025 µg/mL (≈ 0.0716 µM) | 2.3 mg/kg | 0.1 µg/mL (≈ 0.286 µM) | 3 mg/kg | 0.025 µg/mL (≈ 0.0716 µM) | 6.5 mg/kg | 0.013 µg/mL (≈ 0.0372 µM) | 4.2 mg/kg | 0.1 µg/mL (≈ 0.286 µM) | 0.003 µg/mL (≈ 0.00859 µM) | 7.5 mg/kg | 6 mg/kg | 3 mg/kg | 0.1 µg/mL (≈ 0.286 µM) | 0.025 µg/mL (≈ 0.0716 µM) | 0.05 µg/mL (≈ 0.143 µM) | 0.9 mg/kg | No. of pos rxns [25]: 15; Day of first positve reaction (Mus musculus [23]): 3; ED50 (Streptococcus pneumoniae [15]): 15 mg/kg; ED50 (Streptococcus pneumoniae [22]): 5.5 mg/kg |
| NC1CCCN(c2cc3c(cc2F)c(=O)c(C(=O)O)cn3C2CC2)C1 (stereo not drawn) | 1.4 mg/kg | 0.8 µg/mL (≈ 2.32 µM) | 0.8 µg/mL (≈ 2.32 µM) | 0.05 µg/mL (≈ 0.145 µM) | 8 mg/kg | 0.2 µg/mL (≈ 0.579 µM) |  | 0.2 µg/mL (≈ 0.579 µM) |  | 0.1 µg/mL (≈ 0.29 µM) | >100 mg/kg | 0.2 µg/mL (≈ 0.579 µM) | 0.1 µg/mL (≈ 0.29 µM) | > 50 mg/kg | 100 mg/kg | 100 mg/kg | 0.8 µg/mL (≈ 2.32 µM) | 0.1 µg/mL (≈ 0.29 µM) | 0.1 µg/mL (≈ 0.29 µM) | 15 mg/kg | Day of first positve reaction (Mus musculus [23]): 0; No. of pos rxns (Mus musculus [24]): 0 |
| O=C(O)c1cn(C2CC2)c2c(F)c(N3CCNCC3)c(F)cc2c1=O | 0.26 mg/kg | 0.4 µg/mL (≈ 1.15 µM) | 0.2 µg/mL (≈ 0.573 µM) | 0.1 µg/mL (≈ 0.286 µM) | 8.9 mg/kg | 0.4 µg/mL (≈ 1.15 µM) | 2.5 mg/kg | 0.05 µg/mL (≈ 0.143 µM) | 6.6 mg/kg | 0.025 µg/mL (≈ 0.0716 µM) |  | 0.8 µg/mL (≈ 2.29 µM) | 0.013 µg/mL (≈ 0.0372 µM) | 33 mg/kg | 100 mg/kg | 100 mg/kg | 0.1 µg/mL (≈ 0.286 µM) | 0.05 µg/mL (≈ 0.143 µM) | 0.8 µg/mL (≈ 2.29 µM) | 0.45 mg/kg | No. of pos rxns (Mus musculus [26]): 0; Day of first positve reaction [27]: 0; ED50 (Streptococcus pneumoniae [15]): 59 mg/kg; PTD50 (Mus musculus [28]): 171 mg/kg; ED50 (Streptococcus pneumoniae [22]): 29 mg/kg |
